≈ marks a conversion by molar mass, not a printed value. Calls of active or inactive are those of the source. The rule behind the calls is not given here. Starred links: 1 amine or outer side, 2 acyl side, 3 side chain; linkers in the order of their positions; H or OH if unused. Positions of bridges follow the written chain, without caps; N, C: chain ends. Non-standard residues stand in square brackets, D forms with d. Residues, ends and D or L forms follow the SMILES beside them. *: point of attachment. Orn(4R-OH,5R-OH) = O=C([C@H](C[C@@H](O)[C@@H](O)N[*:3])N[*:1])[*:2]; hTyr(3S-OH,4S-OH) = N[C@H](C(=O)O)[C@H](O)[C@@H](O)c1ccc(O)cc1; Pro(3S-OH,4S-Me) = C[C@H]1CN[C@H](C(=O)O)[C@H]1O; Palmitoyl = CCCCCCCCCCCCCCCC(=O)*; Hyp = O=C(O)[C@@H]1C[C@@H](O)CN1
Legend:
Saccharomyces cerevisiae [1] = assay: Fungicidal activity against Saccharomyces cerevisiae AY-10-R15 mutant after 24 hrs by microdilution method; assay type: functional; details: AY-10-R15, 24 h
Saccharomyces cerevisiae [2] = assay: […] activity against Saccharomyces cerevisiae AY-10 after 24 hrs by microdilution method; assay type: functional; details: AY-10, 24 h
Saccharomyces cerevisiae [3] = assay: Fungicidal activity against Saccharomyces cerevisiae AY-10-R16 mutant after 24 hrs by microdilution method; assay type: functional; details: AY-10-R16, 24 h
Saccharomyces cerevisiae [4] = assay: […] activity against Saccharomyces cerevisiae AY-10 transformed with pRS416-31 carrying KRE6 gene after 24 hrs by microdilution method; assay type: functional; details: AY-10, 24 h
Saccharomyces cerevisiae [5] = assay: […] activity against Saccharomyces cerevisiae AY-10 transformed with pRS416-13 carrying ADP1 gene after 24 hrs by microdilution method; assay type: functional; details: AY-10, 24 h
Saccharomyces cerevisiae [6] = assay: […] activity against Saccharomyces cerevisiae AY-10 transformed with empty vector pRS416 after 24 hrs by microdilution method; assay type: functional; details: AY-10, 24 h
Saccharomyces cerevisiae [7] = assay: Fungicidal activity against Saccharomyces cerevisiae AY-10-R11 mutant after 24 hrs by microdilution method; assay type: functional; details: AY-10-R11, 24 h
Saccharomyces cerevisiae [8] = assay: Fungicidal activity against Saccharomyces cerevisiae AY-10-R4 mutant after 24 hrs by microdilution method; assay type: functional; details: AY-10-R4, 24 h
Saccharomyces cerevisiae [9] = assay: Inhibition of beta-1,6-Glucan synthesis in Saccharomyces cerevisiae AY-10 assessed as reduction in [14C]glucose incorporation at 0.078 ug/ml after 3 hrs; assay type: functional, organism-based; details: at 0.078 µg/mL
Procedure, shortened: (§1)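 Exponentially growing cells in RPMI 1640 (absorbance ~0.6 at 595 nm) incubated at 30°C with drug plus [14C]glucose at 2 μCi/ml. Cells extracted twice with 3% NaOH at 80°C, then the insoluble material digested overnight at 30°C with Zymolyase 100T (1 mg/ml, pH 7.5). The soluble fraction was dialysed to remove β-1,3-glucan oligosaccharides, and the retained β-1,6-glucan was counted by scintillation. Read-out is percent change in incorporated radioactivity versus the drug-free control.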

Saccharomyces cerevisiae [10] = assay: Inhibition of beta-1,6-Glucan synthesis in Saccharomyces cerevisiae AY-10 assessed as reduction in [14C]glucose incorporation at 0.039 to 0.625 ug/ml after 1 hr; assay type: functional, organism-based; details: at 0.039 to 0.625 µg/mL; procedure, shortened: as §1
Saccharomyces cerevisiae [11] = assay: Inhibition of beta-1,6-Glucan synthesis in Saccharomyces cerevisiae AY-10 assessed as reduction in [14C]glucose incorporation at 0.078 to 1.25 ug/ml after 3 hrs; assay type: functional, organism-based; details: at 0.078 to 1.25 µg/mL; procedure, shortened: as §1
Saccharomyces cerevisiae [12] = assay: Inhibition of beta-1,6-Glucan synthesis assessed as reduction in [14C]glucose incorporation at 0.025 to 4 ug/ml after 1 hr; details: AY-10
Saccharomyces cerevisiae [13] = assay: Inhibition of beta-1,6-Glucan synthesis in Saccharomyces cerevisiae AY-10 assessed as reduction in [14C]glucose incorporation at 0.078 ug/ml after 1 hr; assay type: functional, organism-based; details: at 0.078 µg/mL; procedure, shortened: as §1
Nakaseomyces glabratus [14] = assay: Inhibition of beta-1,6-Glucan synthesis in Candida glabrata IFO0622 assessed as reduction in [14C]glucose incorporation at 0.025 to 4 ug/ml after 3 hrs; assay type: functional, organism-based; procedure, shortened: as §1
Saccharomyces cerevisiae [15] = assay: Inhibition of beta-1,6-Glucan synthesis in Saccharomyces cerevisiae AY-10 assessed as reduction in [14C]glucose incorporation at 0.039 to 0.625 ug/ml after 3 hrs; assay type: functional, organism-based; details: at 0.039 to 0.625 µg/mL; procedure, shortened: as §1
Saccharomyces cerevisiae [16] = assay: Inhibition of beta-1,3-Glucan synthesis in Saccharomyces cerevisiae AY-10 assessed as reduction in [14C]glucose incorporation at 0.039 to 0.625 ug/ml after 1 hr; assay type: functional, organism-based
Procedure, shortened: (§2)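 Exponential cells in RPMI 1640 at A595 about 0.6, pulse-labelled with [14C]glucose 2 μCi/ml plus drug at 30°C, sampled at 1 and 3 h. Cell wall fractionated: mannan from 3% NaOH extracts at 80°C by Fehling's reaction; residue digested with Zymolyase 100T (1 mg/ml), insoluble part = chitin; β-1,3-glucan = total glucan minus dialysed β-1,6-glucan. Scintillation counting; % change versus untreated.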

Saccharomyces cerevisiae [17] = assay: Inhibition of beta-1,3-Glucan synthesis in Saccharomyces cerevisiae AY-10 assessed as reduction in [14C]glucose incorporation at 0.039 to 0.625 ug/ml after 3 hrs; assay type: functional, organism-based; procedure, shortened: as §2
Saccharomyces cerevisiae [18] = assay: Inhibition of beta-1,6-Glucan synthesis in Saccharomyces cerevisiae AY-10 assessed as reduction in [14C]glucose incorporation at 0.078 to 1.25 ug/ml after 1 hr; assay type: functional, organism-based; details: at 0.078 to 1.25 µg/mL; procedure, shortened: as §1
Candida tropicalis [19] = assay: Antifungal activity against Candida tropicalis TIMM0313 after 24 hrs by microdilution method; assay type: functional; details: TIMM0313, 24 h
Procedure, shortened: (§3)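 CLSI broth microdilution run at 30°C instead of standard temperature; starting inoculum 1 × 10^3 to 3 × 10^3 cells/ml; DMSO under 1% final. Endpoints: MIC-0 = lowest concentration giving an optically clear well; MIC-2 = 50% drop versus drug-free control in absorbance at 570 nm with alamar blue redox indicator, used because treated cells clump.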

Pichia kudriavzevii = assay: Antifungal activity against Candida krusei TIMM0269 after 24 hrs by microdilution method; assay type: functional; details: TIMM0269, 24 h; procedure, shortened: as §3
Candida parapsilosis = assay: Antifungal activity against Candida parapsilosis IFO1396 after 24 hrs by microdilution method; assay type: functional; details: Lodderomyces parapsilosis, IFO1396, 24 h; procedure, shortened: as §3
Aspergillus terreus = assay: Antifungal activity against Aspergillus terreus ATCC 28301 after 24 hrs by microdilution method; assay type: functional; details: ATCC 28301, 24 h; procedure, shortened: as §3
Saccharomyces cerevisiae [20] = assay: Antifungal activity against Saccharomyces cerevisiae YPH500 after 24 hrs by microdilution method; assay type: functional; details: YPH500, 24 h
Procedure, shortened: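 CLSI broth microdilution, incubated at 30°C, starting inoculum 1 × 10^3 to 3 × 10^3 cells/ml; drugs from DMSO, final DMSO below 1%. MIC-0 is the lowest concentration giving an optically clear well. MIC-2 is read with alamar blue as a 50% drop in A570 versus the drug-free control; both endpoints were recorded.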

Kluyveromyces marxianus = assay: Antifungal activity against Candida kefyr ATCC 46764 after 24 hrs by microdilution method; assay type: functional; details: ATCC 46764, 24 h; procedure, shortened: as §3
Trichosporon asahii = assay: Antifungal activity against Trichosporon asahii ATCC 90039 after 24 hrs by microdilution method; assay type: functional; details: ATCC 90039, 24 h; procedure, shortened: as §3
Aspergillus fumigatus = assay: Antifungal activity against Aspergillus fumigatus ATCC 36607 after 24 hrs by microdilution method; assay type: functional; details: ATCC 36607, 24 h; procedure, shortened: as §3
Nakaseomyces glabratus [21] = assay: Antifungal activity against Candida glabrata ATCC 200918 after 24 hrs by microdilution method; assay type: functional; details: ATCC 200918, 24 h; procedure, shortened: as §3
Nakaseomyces glabratus [22] = assay: Antifungal activity against Candida glabrata IFO0622 after 24 hrs by microdilution method; assay type: functional; details: IFO0622, 24 h; procedure, shortened: as §3
Aspergillus flavus = assay: Antifungal activity against Aspergillus flavus ATCC 64025 after 24 hrs by microdilution method; assay type: functional; details: ATCC 64025, 24 h; procedure, shortened: as §3
Clavispora lusitaniae = assay: Antifungal activity against Candida lusitaniae ATCC 200951 after 24 hrs by microdilution method; assay type: functional; details: ATCC 200951, 24 h; procedure, shortened: as §3
Candida albicans [23] = assay: Antifungal activity against Candida albicans ATCC MYA-573 after 24 hrs by microdilution method; assay type: functional; details: ATCC MYA-573, 24 h; procedure, shortened: as §3
Candida tropicalis [24] = assay: Antifungal activity against Candida tropicalis ATCC 200956 after 24 hrs by microdilution method; assay type: functional; details: ATCC 200956, 24 h; procedure, shortened: as §3
Candida albicans [25] = assay: Antifungal activity against Candida albicans ATCC 24433 after 24 hrs by microdilution method; assay type: functional; details: ATCC 24433, 24 h; procedure, shortened: as §3
Cryptococcus neoformans = assay: Antifungal activity against Cryptococcus neoformans ATCC 90112 after 24 hrs by microdilution method; assay type: functional; details: ATCC 90112, 24 h; procedure, shortened: as §3

Nc1nc(=O)[nH]cc1F [FLUCYTOSINE]
MIC (Saccharomyces cerevisiae [1]): 4 µg/mL (≈ 31 µM)
MIC (Saccharomyces cerevisiae [2]): 2 µg/mL (≈ 15.5 µM)
MIC (Saccharomyces cerevisiae [3]): 2 µg/mL (≈ 15.5 µM)
MIC (Saccharomyces cerevisiae [4]): 2 µg/mL (≈ 15.5 µM)
MIC (Saccharomyces cerevisiae [5]): 4 µg/mL (≈ 31 µM)
MIC (Saccharomyces cerevisiae [6]): 2 µg/mL (≈ 15.5 µM)
MIC (Saccharomyces cerevisiae [7]): 4 µg/mL (≈ 31 µM)
MIC (Saccharomyces cerevisiae [8]): 2 µg/mL (≈ 15.5 µM)

C[C@@H]1[C@H](O)[C@@H](C)/C=C/C=C/C=C/C=C/C=C/C=C/C=C/[C@H](O[C@@H]2O[C@H](C)[C@@H](O)[C@H](N)[C@@H]2O)C[C@@H]2O[C@](O)(C[C@@H](O)C[C@@H](O)[C@H](O)CC[C@@H](O)C[C@@H](O)CC(=O)O[C@H]1C)C[C@H](O)[C@H]2C(=O)O [AMPHOTERICIN B]
MIC (Saccharomyces cerevisiae [1]): 0.25 µg/mL (≈ 0.271 µM)
MIC (Saccharomyces cerevisiae [2]): 0.25 µg/mL (≈ 0.271 µM)
MIC (Saccharomyces cerevisiae [3]): 0.25 µg/mL (≈ 0.271 µM)
MIC (Saccharomyces cerevisiae [4]): 0.25 µg/mL (≈ 0.271 µM)
MIC (Saccharomyces cerevisiae [5]): 0.125 µg/mL (≈ 0.135 µM)
MIC (Saccharomyces cerevisiae [6]): 0.25 µg/mL (≈ 0.271 µM)
MIC (Saccharomyces cerevisiae [7]): 0.125 µg/mL (≈ 0.135 µM)
MIC (Saccharomyces cerevisiae [8]): 0.0625 µg/mL (≈ 0.0676 µM)

CCCCCCCCCCCCCCCC(=O)N[C@H]1C[C@@H](O)[C@@H](O)NC(=O)[C@@H]2[C@@H](O)[C@@H](C)CN2C(=O)[C@H]([C@@H](C)O)NC(=O)[C@H]([C@H](O)[C@@H](O)c2ccc(O)cc2)NC(=O)[C@@H]2C[C@@H](O)CN2C(=O)[C@H]([C@@H](C)O)NC1=O [ACULEACIN A] (Palmitoyl-[Orn(4R-OH,5R-OH)]T[Hyp][hTyr(3S-OH,4S-OH)]T[Pro(3S-OH,4S-Me)]; lactam 1-C)
MIC (Saccharomyces cerevisiae [1]): 0.5 µg/mL (≈ 0.483 µM)
inhibition (Saccharomyces cerevisiae [9]): Active
inhibition (Saccharomyces cerevisiae [10]): inactive
MIC (Saccharomyces cerevisiae [2]): 0.5 µg/mL (≈ 0.483 µM)
MIC (Saccharomyces cerevisiae [3]): 0.25 µg/mL (≈ 0.241 µM)
inhibition (Saccharomyces cerevisiae [11]): Active
MIC (Saccharomyces cerevisiae [4]): 0.5 µg/mL (≈ 0.483 µM)
MIC (Saccharomyces cerevisiae [5]): 0.25 µg/mL (≈ 0.241 µM)
Activity (Saccharomyces cerevisiae [12]): Active
inhibition (Saccharomyces cerevisiae [13]): Active
Activity (Nakaseomyces glabratus [14]): Active
MIC (Saccharomyces cerevisiae [6]): 0.5 µg/mL (≈ 0.483 µM)
inhibition (Saccharomyces cerevisiae [15]): inactive
MIC (Saccharomyces cerevisiae [7]): 0.25 µg/mL (≈ 0.241 µM)
MIC (Saccharomyces cerevisiae [8]): 0.125 µg/mL (≈ 0.121 µM)
inhibition (Saccharomyces cerevisiae [16]): Active
inhibition (Saccharomyces cerevisiae [17]): Active
inhibition (Saccharomyces cerevisiae [18]): Active

OC(Cn1cncn1)(Cn1cncn1)c1ccc(F)cc1F [FLUCONAZOLE]
MIC50 (Candida tropicalis [19]): 0.25 µg/mL (≈ 0.816 µM)
MIC50 (Pichia kudriavzevii): > 64 µg/mL
MIC50 (Candida parapsilosis): 1 µg/mL (≈ 3.27 µM)
MIC50 (Aspergillus terreus): > 64 µg/mL
MIC50 (Saccharomyces cerevisiae [20]): 4 µg/mL (≈ 13.1 µM)
MIC50 (Kluyveromyces marxianus): 0.25 µg/mL (≈ 0.816 µM)
MIC50 (Trichosporon asahii): 4 µg/mL (≈ 13.1 µM)
MIC50 (Aspergillus fumigatus): > 64 µg/mL
MIC50 (Nakaseomyces glabratus [21]): 16 µg/mL (≈ 52.2 µM)
MIC50 (Nakaseomyces glabratus [22]): 2 µg/mL (≈ 6.53 µM)
MIC50 (Aspergillus flavus): > 64 µg/mL
MIC50 (Clavispora lusitaniae): 0.063 µg/mL (≈ 0.206 µM)
MIC50 (Candida albicans [23]): > 64 µg/mL
MIC50 (Candida tropicalis [24]): 16 µg/mL (≈ 52.2 µM)
MIC50 (Candida albicans [25]): 0.25 µg/mL (≈ 0.816 µM)
MIC50 (Cryptococcus neoformans): 2 µg/mL (≈ 6.53 µM)
